Test [1] concerns the target Protein arginine N-methyltransferase 1 (Homo sapiens, UniProt Q99873). Nature of the test: Inhibition of recombinant human His-tagged PRMT1 expressed in Escherichia coli BL21 (DE3) using biotin-labeled histone H4-20 as substrate incubated for 8 mins in presence of [3H]-SAM cofactor by scintillation proximity assay. (In general: SPA uses beads or plates that emit light when radiolabelled molecules are held near them.)

In test [2] the target is Protein arginine N-methyltransferase 3 (Homo sapiens, UniProt O60678). The experiment in a line: Inhibition of recombinant human His-tagged PRMT3 expressed in Escherichia coli BL21 (DE3) using biotin-labeled SMD1 as substrate incubated for 10 mins in presence of [3H]-SAM cofactor by scintillation proximity assay. The gist of the method: (§1)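 The inhibitor was serially diluted and added to the enzyme, [3H]-SAM and substrate mixture, and methylated substrate was quantified by scintillation proximity assay. Reactions were held at initial rate, with yield under 10% and substrate near Km. PRMT3, PRMT8 and G9a were His-tagged human proteins, and PRMT7 was GST-tagged, all expressed in E. coli and affinity-purified.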

Test [3] addresses T1, Histone-arginine methyltransferase CARM1 (Homo sapiens, UniProt Q86X55).
T1 sequence (Q86X55 whole entry): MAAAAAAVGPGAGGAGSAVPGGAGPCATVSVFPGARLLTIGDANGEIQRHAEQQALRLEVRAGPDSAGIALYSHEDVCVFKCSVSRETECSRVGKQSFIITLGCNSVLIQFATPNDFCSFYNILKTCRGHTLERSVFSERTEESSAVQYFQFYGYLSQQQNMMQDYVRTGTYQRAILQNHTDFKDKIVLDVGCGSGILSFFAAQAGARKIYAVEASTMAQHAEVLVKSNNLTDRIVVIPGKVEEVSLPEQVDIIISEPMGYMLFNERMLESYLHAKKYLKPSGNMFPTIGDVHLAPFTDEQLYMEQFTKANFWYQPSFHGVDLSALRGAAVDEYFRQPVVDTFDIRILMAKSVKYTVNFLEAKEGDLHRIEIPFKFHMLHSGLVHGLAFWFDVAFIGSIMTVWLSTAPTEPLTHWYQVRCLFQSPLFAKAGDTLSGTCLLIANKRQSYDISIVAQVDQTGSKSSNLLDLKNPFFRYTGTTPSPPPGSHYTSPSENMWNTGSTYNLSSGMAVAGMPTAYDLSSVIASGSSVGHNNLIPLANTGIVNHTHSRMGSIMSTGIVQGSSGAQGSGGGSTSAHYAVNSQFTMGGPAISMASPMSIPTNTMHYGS
Nature of the test: Inhibition of recombinant GST-tagged CARM1 (unknown origin) expressed in Escherichia coli using […] incubated for 120 mins in presence of [3H]-SAM cofactor by radioactive filter plate assay.

In test [4] the target is PRMT5/MEP50 complex (Homo sapiens, UniProt O14744). The experiment in a line: Inhibition of PRMT5/MEP50 (unknown origin) using biotin-labeled histone H4-20 peptide as substrate incubated for 8 mins in presence of [3H]-SAM cofactor by scintillation proximity assay. The format is protein-complex assay. In outline:
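Part of a methyltransferase selectivity panel. Test compound was serially diluted into a mixture of enzyme, [3H]-SAM cofactor and substrate. Methylated substrate was quantified by scintillation proximity assay. Reactions were held at initial-rate conditions with substrate turnover under 10%, and substrate concentrations were near Km.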

The target in test [5] is Protein arginine N-methyltransferase 6 (Homo sapiens, UniProt Q96LA8). The experiment in a line: Inhibition of PRMT6 (unknown origin) using biotin-labeled SMD1 as substrate incubated for 30 mins in presence of [3H]-SAM cofactor by scintillation proximity assay.
For test [6], the target named is T2, Protein arginine N-methyltransferase 7 (Homo sapiens, UniProt Q9NVM4).
T2 sequence (Q9NVM4 whole entry): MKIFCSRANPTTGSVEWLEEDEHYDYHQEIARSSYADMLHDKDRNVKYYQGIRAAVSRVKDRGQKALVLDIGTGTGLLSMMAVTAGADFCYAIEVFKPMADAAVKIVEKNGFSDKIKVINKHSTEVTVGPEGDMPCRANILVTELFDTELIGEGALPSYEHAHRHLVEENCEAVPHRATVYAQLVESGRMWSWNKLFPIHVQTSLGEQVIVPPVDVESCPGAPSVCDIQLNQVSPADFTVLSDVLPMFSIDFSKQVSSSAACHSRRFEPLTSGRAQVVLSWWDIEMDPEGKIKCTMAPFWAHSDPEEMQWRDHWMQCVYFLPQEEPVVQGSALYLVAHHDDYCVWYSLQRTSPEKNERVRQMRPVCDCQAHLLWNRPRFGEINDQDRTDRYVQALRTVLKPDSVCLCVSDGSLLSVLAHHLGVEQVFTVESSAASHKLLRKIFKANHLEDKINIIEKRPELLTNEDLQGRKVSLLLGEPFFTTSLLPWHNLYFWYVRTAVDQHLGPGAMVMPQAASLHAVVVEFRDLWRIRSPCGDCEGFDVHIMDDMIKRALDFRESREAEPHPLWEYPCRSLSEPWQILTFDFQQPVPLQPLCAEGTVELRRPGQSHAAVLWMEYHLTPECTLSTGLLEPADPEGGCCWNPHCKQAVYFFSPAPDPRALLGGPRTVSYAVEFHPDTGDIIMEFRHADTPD
The experiment in a line: Inhibition of recombinant GST-tagged PRMT7 (unknown origin) expressed in Escherichia coli using biotin-labeled SMD1 as substrate incubated for 120 mins in presence of [3H]-SAM cofactor by scintillation proximity assay. In outline:
as §1

Test [7] addresses Protein arginine N-methyltransferase 8 (Homo sapiens, UniProt Q9NR22). The experiment in a line: Inhibition of recombinant His-tagged human PRMT8 expressed in Escherichia coli BL21 (DE3) using biotin-labeled histone H4-20 peptide as substrate incubated for 8 mins in presence of [3H]-SAM cofactor by scintillation proximity assay. In outline:
as §1

Test [8] deals with T3, Histone-lysine N-methyltransferase EHMT2 (Homo sapiens, UniProt Q96KQ7).
T3 sequence (Q96KQ7 whole entry): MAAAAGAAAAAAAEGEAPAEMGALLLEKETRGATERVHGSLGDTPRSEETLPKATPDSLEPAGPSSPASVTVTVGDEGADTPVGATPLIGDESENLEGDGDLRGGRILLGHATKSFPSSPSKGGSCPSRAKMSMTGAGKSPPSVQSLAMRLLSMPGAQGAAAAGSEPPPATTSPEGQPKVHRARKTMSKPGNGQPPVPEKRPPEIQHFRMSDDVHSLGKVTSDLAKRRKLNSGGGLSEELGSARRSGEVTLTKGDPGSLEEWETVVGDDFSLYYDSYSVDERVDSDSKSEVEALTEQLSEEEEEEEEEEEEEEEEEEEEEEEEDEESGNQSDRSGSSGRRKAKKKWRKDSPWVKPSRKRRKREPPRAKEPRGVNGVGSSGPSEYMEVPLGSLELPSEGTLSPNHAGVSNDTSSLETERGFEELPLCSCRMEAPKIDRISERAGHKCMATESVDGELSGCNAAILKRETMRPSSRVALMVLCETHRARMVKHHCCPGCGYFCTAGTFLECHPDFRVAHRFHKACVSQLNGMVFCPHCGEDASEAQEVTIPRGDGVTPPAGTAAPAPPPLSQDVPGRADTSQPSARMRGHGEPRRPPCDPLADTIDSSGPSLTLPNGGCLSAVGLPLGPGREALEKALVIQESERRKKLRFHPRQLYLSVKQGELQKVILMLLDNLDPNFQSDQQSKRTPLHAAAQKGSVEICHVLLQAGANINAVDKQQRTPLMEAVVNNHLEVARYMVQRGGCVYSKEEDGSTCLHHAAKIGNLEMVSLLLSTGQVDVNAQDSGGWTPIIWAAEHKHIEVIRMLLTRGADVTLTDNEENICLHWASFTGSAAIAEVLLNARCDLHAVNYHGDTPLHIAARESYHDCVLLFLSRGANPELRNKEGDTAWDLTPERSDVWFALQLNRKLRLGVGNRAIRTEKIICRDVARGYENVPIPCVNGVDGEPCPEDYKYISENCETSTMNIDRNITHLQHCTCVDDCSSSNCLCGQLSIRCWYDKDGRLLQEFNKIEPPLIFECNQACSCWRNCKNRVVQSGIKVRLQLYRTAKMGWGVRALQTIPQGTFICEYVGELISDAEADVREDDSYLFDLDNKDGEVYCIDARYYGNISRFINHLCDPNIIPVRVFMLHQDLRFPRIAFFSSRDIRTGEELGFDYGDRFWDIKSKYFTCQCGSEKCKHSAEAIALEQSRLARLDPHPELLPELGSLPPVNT
The experiment in a line: Inhibition of recombinant His-tagged human G9a expressed in Escherichia coli BL21 (DE3) using biotin-labeled histone H3-20 peptide as substrate incubated for 30 mins in presence of [3H]-SAM cofactor by scintillation proximity assay. The gist of the method: as §1

For orientation: IC50 means the concentration at which inhibition is half-maximal.

SMILES strings stand for the structures.

Protein arginine N-methyltransferase 3, sequence (O60678 whole entry): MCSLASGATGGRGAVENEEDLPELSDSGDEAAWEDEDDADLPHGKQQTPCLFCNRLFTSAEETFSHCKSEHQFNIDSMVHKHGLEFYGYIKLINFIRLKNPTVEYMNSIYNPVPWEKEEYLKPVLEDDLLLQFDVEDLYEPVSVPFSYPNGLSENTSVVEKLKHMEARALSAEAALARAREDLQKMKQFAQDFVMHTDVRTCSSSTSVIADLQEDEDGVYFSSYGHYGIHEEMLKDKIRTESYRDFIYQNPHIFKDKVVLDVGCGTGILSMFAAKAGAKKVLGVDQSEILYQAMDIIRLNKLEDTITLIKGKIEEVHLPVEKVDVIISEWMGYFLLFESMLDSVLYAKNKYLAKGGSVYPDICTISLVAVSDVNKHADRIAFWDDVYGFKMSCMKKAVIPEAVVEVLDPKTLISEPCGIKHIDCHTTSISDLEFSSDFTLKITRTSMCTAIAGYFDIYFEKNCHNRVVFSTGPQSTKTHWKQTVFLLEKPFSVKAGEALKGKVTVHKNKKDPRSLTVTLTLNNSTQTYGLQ
Protein arginine N-methyltransferase 1, sequence (Q99873 whole entry): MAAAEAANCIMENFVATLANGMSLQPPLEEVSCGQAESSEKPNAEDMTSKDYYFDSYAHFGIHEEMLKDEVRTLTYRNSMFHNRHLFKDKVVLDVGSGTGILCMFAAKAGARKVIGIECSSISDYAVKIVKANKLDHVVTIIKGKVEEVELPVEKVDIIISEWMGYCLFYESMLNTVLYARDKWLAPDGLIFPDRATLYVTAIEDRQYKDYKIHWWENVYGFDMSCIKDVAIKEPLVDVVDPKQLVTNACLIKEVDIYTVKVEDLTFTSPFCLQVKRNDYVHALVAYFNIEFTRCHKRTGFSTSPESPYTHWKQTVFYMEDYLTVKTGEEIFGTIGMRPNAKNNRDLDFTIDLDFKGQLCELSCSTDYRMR
Protein arginine N-methyltransferase 6, sequence (Q96LA8 whole entry): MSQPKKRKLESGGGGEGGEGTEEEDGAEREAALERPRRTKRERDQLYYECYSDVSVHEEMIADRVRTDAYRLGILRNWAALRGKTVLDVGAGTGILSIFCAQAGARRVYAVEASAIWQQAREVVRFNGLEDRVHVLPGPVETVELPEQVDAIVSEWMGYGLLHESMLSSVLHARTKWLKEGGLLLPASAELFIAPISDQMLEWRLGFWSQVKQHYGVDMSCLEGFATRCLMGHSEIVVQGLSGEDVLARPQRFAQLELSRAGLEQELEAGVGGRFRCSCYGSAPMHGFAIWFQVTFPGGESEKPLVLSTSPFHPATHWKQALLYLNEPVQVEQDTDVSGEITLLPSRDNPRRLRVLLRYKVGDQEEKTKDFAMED
PRMT5/MEP50 complex, sequence (O14744 whole entry): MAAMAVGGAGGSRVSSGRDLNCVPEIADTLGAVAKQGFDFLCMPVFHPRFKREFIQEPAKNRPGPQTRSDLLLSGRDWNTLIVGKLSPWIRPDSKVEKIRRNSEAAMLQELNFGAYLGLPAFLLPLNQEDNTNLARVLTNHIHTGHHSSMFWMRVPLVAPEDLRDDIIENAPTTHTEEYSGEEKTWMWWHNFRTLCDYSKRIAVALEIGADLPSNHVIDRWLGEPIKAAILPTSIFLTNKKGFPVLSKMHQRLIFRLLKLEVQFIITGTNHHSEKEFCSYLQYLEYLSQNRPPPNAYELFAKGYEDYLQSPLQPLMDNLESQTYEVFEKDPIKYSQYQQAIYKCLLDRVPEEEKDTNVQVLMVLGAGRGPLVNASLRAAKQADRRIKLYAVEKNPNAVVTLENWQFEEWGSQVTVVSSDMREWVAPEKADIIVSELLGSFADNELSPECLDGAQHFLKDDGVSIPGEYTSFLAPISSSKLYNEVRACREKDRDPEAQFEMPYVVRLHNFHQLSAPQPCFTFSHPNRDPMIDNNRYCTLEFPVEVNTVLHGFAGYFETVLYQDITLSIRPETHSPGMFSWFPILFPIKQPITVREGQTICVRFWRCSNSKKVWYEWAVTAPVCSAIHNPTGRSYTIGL
PRMT5/MEP50 complex, sequence (Q9BQA1 whole entry, further chain): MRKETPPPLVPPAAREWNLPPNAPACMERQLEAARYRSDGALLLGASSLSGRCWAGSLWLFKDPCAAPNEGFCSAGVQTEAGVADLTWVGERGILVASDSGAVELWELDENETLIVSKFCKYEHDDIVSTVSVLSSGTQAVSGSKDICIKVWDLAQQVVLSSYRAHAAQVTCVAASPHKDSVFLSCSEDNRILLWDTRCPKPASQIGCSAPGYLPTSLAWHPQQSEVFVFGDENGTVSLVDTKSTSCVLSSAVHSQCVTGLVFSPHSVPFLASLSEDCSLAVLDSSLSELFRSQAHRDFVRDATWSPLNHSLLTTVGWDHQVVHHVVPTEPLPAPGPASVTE
Protein arginine N-methyltransferase 8, sequence (Q9NR22 whole entry): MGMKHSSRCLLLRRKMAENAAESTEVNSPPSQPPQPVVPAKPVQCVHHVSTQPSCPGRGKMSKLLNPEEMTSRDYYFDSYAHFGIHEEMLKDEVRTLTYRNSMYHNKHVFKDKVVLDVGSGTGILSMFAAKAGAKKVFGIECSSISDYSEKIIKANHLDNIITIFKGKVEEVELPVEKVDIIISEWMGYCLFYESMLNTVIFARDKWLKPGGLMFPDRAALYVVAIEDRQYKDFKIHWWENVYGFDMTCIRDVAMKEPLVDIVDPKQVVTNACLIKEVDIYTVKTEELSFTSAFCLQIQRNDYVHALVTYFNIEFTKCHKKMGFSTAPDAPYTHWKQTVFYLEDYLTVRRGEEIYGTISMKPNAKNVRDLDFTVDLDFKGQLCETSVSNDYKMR

`N=C(N)c1ccc2cc(CCc3cc4ccc(C(=N)N)cc4o3)[nH]c2c1`: the IC50 in test [1] is over 10 µM.

For `C(=C/c1cc2ccc(C3=NCCN3)cc2o1)/c1cc2ccc(C3=NCCN3)cc2[nH]1`, the IC50 in test [1] turned out to be 7.6 µM.

As for `c1cc2cc(-c3ccc4oc(C5=NCCN5)cc4c3)[nH]c2cc1C1=NCCN1`, the IC50 in test [2] was 19 µM; in test [3] it was 155 µM; in test [4], over 500 µM; in test [5] it was 12.9 µM; in test [6], 248 µM; in test [7], 60.1 µM. Moreover, the IC50 in test [8] came out at 39.7 µM.

Turning to `N=C(N)c1ccc2[nH]c(/C=C/c3cc4cc(C(=N)N)ccc4o3)cc2c1`, the IC50 in test [1] was 7.7 µM.

As for `N=C(N)c1ccc2sc(/C=C/c3cc4ccc(C(=N)N)cc4o3)cc2c1`, in test [1], the IC50 came out at 16.5 µM.

Turning to `C(=C\c1cc2ccc(C3=NCCN3)cc2[nH]1)/c1cc2ccc(C3=NCCN3)cc2[nH]1`, the 50% inhibitory concentration (IC50) in test [1] was determined as 6.2 µM.

For the compound `CNC(=N)N/N=C(/C)c1ccc2oc3ccc(/C(C)=N/NC(=N)NC)cc3c2c1`, the IC50 in test [1] was found to be 6.9 µM; in test [2], 8.2 µM; in test [3], 15.5 µM; in test [4], 18.9 µM; in test [5], 6.01 µM; in test [6] it was 23.3 µM. Besides, the IC50 amounted to 17.6 µM in test [7] and 4.7 µM in test [8].

`CNCC(=O)NC1=CC2C(=O)c3ccc(NC(=O)CNC)cc3C(=O)C2C=C1` (stereo not given): the IC50 in test [2] is 11.6 µM; in test [3], 12.4 µM; in test [4] it was over 500 µM; in test [5], 84.5 µM; in test [6] it was 288 µM; in test [7], 43.7 µM. Further, in test [8], the IC50 is over 1000 µM.

As to `N=C(N)c1ccc2[nH]c(/C=C/c3cc4ccc(C(=N)N)cc4o3)cc2c1`, the IC50 in test [1] worked out at 7.5 µM.

Take `N=C(N)c1ccc2cc(/C=C/c3cc4ccc(C(=N)N)cc4o3)[nH]c2c1`: in test [1], the half-maximal inhibitory concentration (IC50) turned out to be 2.4 µM.

As for `O=C(Nc1ccc(C2=NCCN2)cc1)c1cc2cc(C3=NCCN3)ccc2o1`, in test [1], the IC50 was over 100 µM.

Turning to `C(=C\c1cc2ccc(C3=NCCN3)cc2[nH]1)/c1ccc(Oc2ccc(C3=NCCN3)cc2)cc1`, in test [1], the IC50 amounted to 16.3 µM.

On to `C(=C/c1cc2ccc(C3=NCCN3)cc2o1)/c1cc2cc(C3=NCCN3)ccc2[nH]1`, for which the half-maximal inhibitory concentration (IC50) in test [1] stood at 7.9 µM.

As for `N=C(N)c1ccc(NC(=O)c2cc3cc(C(=N)N)ccc3o2)cc1`, in test [1], the 50% inhibitory concentration (IC50) was over 100 µM.

For the compound `N=C(N)c1ccc(/C=C/c2cc3cc(C(=N)N)ccc3o2)cc1`, the IC50 in test [1] came to 10 µM.

`Nc1nc(N)c2nc3c(ccc4ccccc43)nc2n1`: the IC50 in test [2] worked out at 55.7 µM; in test [3], 9.1 µM; in test [4], 62.1 µM; in test [5], 62.9 µM; in test [6], 126 µM; in test [7], 167 µM. Besides, in test [8], the IC50 is 81.5 µM.

`C1=C(/C=C/c2ccc3cc(C4=NCCN4)[nH]c3c2)Cc2cc(C3=NCCN3)ccc21`: the 50% inhibitory concentration (IC50) in test [1] is 5 µM.

For `N=C(N)c1ccc(NC(=O)c2cc3ccc(C(=N)N)cc3o2)cc1`, in test [1], the concentration for half-maximal inhibition (IC50) is over 100 µM.

For the compound `O=C(Nc1ccc(C2=NCCN2)cc1)c1cc2ccc(C3=NCCN3)cc2o1`, the IC50 in test [1] is over 100 µM.

Turning to `N=C(N)c1ccc(-c2ccc(-c3ccc(C(=N)N)cc3)o2)cc1` [FURAMIDINE], the IC50 in test [1] stood at 8.9 µM.

These data come from ChEMBL document CHEMBL4680065, “Pharmacophore-based screening of diamidine small molecule inhibitors for protein arginine methyltransferases” (RSC Med Chem, 2021).
